Sampled rows, rich in hits. Any-hit rate of the full collection: about 3.7%.
ERAP1 inh = inhibitors of human ERAP1 aminopeptidase | Q9NZ08 | recombinant ERAP1, Leu-AMC fluorescence, 60 min | inhibition, % at 10.7 µM | 340,000 tested, 0.15% active;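 active means mean replicate inhibition of at least 30%, or all replicates individually reaching that 30% level; inactive means mean below 30% and not every replicate reaching it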
Target sequence (Q9NZ08 whole entry, looked up): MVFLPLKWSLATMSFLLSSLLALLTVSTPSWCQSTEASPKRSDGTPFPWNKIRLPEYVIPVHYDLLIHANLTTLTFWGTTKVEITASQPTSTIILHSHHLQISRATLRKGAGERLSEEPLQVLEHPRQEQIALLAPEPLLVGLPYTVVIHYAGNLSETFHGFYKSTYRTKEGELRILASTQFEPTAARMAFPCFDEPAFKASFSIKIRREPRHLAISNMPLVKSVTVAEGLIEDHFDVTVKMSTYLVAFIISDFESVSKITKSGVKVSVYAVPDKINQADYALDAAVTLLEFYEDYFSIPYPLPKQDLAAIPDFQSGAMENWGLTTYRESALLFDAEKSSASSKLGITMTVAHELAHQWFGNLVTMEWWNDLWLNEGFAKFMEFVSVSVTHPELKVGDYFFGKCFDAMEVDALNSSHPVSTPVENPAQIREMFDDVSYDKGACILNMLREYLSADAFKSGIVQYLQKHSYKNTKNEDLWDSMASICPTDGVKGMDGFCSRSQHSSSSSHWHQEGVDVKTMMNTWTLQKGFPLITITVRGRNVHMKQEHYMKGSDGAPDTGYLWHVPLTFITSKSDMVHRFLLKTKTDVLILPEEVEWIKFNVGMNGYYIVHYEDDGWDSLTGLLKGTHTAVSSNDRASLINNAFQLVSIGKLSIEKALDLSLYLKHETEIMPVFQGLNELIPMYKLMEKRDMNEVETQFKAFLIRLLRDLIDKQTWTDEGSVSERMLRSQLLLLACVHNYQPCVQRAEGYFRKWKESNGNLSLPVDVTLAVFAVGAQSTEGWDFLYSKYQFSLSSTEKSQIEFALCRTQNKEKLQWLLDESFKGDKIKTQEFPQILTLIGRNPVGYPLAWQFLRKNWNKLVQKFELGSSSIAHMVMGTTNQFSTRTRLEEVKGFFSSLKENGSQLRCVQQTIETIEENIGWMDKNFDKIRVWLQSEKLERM
E-sel inducer = E-selectin induction on HUVECs; P16581; HUVEC E-selectin immunofluorescence imaging; normalized: neutral wells 0, TNF-alpha wells 100; activation, % at 7.58 µM; 260,000 tested, 0.37% active; AID 686992;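 active means mean E-selectin-positive cell signal at least 10% of the positive control, reached in at least 60% of replicates, without over 20% cell loss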
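System: HUVEC / Compound: single concentration / Signal: immunofluorescence imaging / Read-out: percent E-selectin-positive cells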
CFTR F508del cor = correctors of CFTR F508del function in bronchial epithelial cells. CFBE cells, YFP halide quenching; stimulated with forskolin plus potentiator P3; % fluorescence drop versus neutral controls. activity (quench increase), % at 7.58 µM. 350,000 tested, 0.36% active. AID 720511;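 active means mean added fluorescence quench of at least 8% versus neutral control, with both replicates also reaching 8%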;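 further: cells transiently co-express mutant CFTR-F508del with the halide-sensitive YFP; corrector assay measuring rescue of mutant channel to the surface after 24 h compound exposure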
FGF22 binding = binders of recombinant human FGF22 by thermal shift; Q9HCT0; activity (Tm shift, normalised), % at 9.99 µM; 340,000 tested, 1.5% active; SYPRO orange fluorescence; percent of sucrose octasulfate shift, DMSO zero;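 active means mean Tm shift, scaled 0 neutral to 100 positive control, at about 1.3% or above, every replicate too, limit read from the data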
DENV2 CPE = protects cells from dengue virus 2 cytopathic effect; DENV2-infected cells, cytopathic effect rescue, plate reader; CPE inhibition, % at 9.99 µM; 350,000 tested, 1.7% active; AID 651640; in the data active means CPE inhibition above about 20%, passing the limit was not always enough; tested in BHK-21 cells
Of the large screens only hits and unclear results are named; the others gave an inactive call.

CCOC(=O)c1cc2c(=O)n3ccccc3nc2n(Cc2ccco2)c1=NC(=O)c1ccccc1OC	ERAP1 inh 36 (no result: CFTR F508del cor)
C[C@@H]1CCCCO[C@@H](CN(C)Cc2ccc(Cl)c(Cl)c2)[C@H](C)CN([C@@H](C)CO)C(=O)c2cc(NC(=O)Nc3cccc4ccccc34)ccc2O1	none
COc1ccc(NC(=O)CCCC(=O)O)cc1Cl	FGF22 binding 43
Cc1ccc(NC(=O)Cn2cnc3ccccc32)cc1C	FGF22 binding 43 (no result: E-sel inducer, CFTR F508del cor)
CN(C)CCN1CCN(C2CN(Cc3cn(Cc4ccccc4C(F)(F)F)nn3)S(=O)(=O)C2)CC1 (configuration not stated)	FGF22 binding 15
O=[N+]([O-])c1ccccc1S(=O)(=O)N1CCSCC1	none
CC1(C)Cc2ccccc2C(C(Cc2ccccc2)C(N)=O)=N1 (configuration not stated)	FGF22 binding 43.0
COCC(=O)Nc1ccc2c(c1)C(=O)N(C)[C@@H]1CC[C@@H](CC(=O)O)O[C@H]1CO2	none (no result: ERAP1 inh)
CCCN(C)C[C@H]1OCCCC[C@@H](C)Oc2ccc(NS(=O)(=O)c3cn(C)cn3)cc2C(=O)N([C@H](C)CO)C[C@@H]1C	none
O=C(/C=C\c1ccco1)c1ccc(NC(=O)c2ccco2)cc1	FGF22 binding 43 (no result: E-sel inducer)
C[C@H]1CN([C@@H](C)CO)C(=O)c2cccc(NC(=O)c3cnccn3)c2O[C@@H]1CN(C)Cc1ccccc1	none
CC(C)CNC(=O)C1(C)CCCN1C(=O)c1ccncc1 (configuration not stated)	none
C[C@H](CO)N1C[C@H](C)[C@H](CN(C)C)Oc2ncc(Br)cc2C1=O	none
COc1ccc(-c2ccc([C@@H]3[C@H]4CN(C(=O)NC(C)C)CCCCN4[C@H]3CO)cc2)cc1	none
CCOC(=O)/C(C)=N/NC(=O)c1cccc([N+](=O)[O-])c1	FGF22 binding 44 (no result: E-sel inducer)
O=C(c1ccccc1)N1CC(=O)N2[C@H](CO)[C@H](c3ccc(C#CCC4CCCC4)cc3)[C@@H]2C1	DENV2 CPE 21 (no result: FGF22 binding)
COc1ccc(S(=O)(=O)N(C)C[C@@H]2Oc3ccc(NS(=O)(=O)c4ccc(C)cc4)cc3C(=O)N([C@H](C)CO)C[C@H]2C)cc1	none
Cc1ccc(Cc2c(-c3cccc(Br)c3)nc3c4ccccc4ccn23)cc1	DENV2 CPE 38.9
C[C@H](NC(=O)CCCOc1ccc(Cl)cc1Cl)c1nnc2ccccn12	DENV2 CPE 41
Cn1cnc(S(=O)(=O)N2C[C@H](O)COC[C@H]3O[C@@H](CC(=O)NCc4cc(F)cc(F)c4)CC[C@@H]32)c1	none
CCOC(=O)c1ccc2[nH]c3ccccc3c2c1	none (no result: E-sel inducer)
CN1CCN(C(=O)C[C@@H]2CC[C@H]3[C@@H](COC[C@H](O)CN3C(=O)Nc3cc(Cl)cc(Cl)c3)O2)CC1	none
CC(C)(C)[S@](=O)N1Cc2cc(C(=O)N[C@H]3CCN(Cc4ccccc4)C3)nc(-c3cccc(-c4ccncc4)c3)c2[C@@H]1CCO	E-sel inducer 62
C=CCN1C(=O)[C@@]2(O[C@@H](CCn3cc(CCO)nn3)[C@H]([Si](C)(C)c3ccc(OC)cc3)[C@H]2C)c2cc(N3CCOC3=O)ccc21	none (no result: E-sel inducer)
O=C(NCc1ccccn1)[C@@H]1[C@@H](CO)[C@@H]2Cn3c(cccc3=O)[C@H]1N2CC1CCCC1	DENV2 CPE inconclusive (no result: FGF22 binding)
C[C@@H]1CCCCO[C@H](CN(C)Cc2ccccc2)[C@H](C)CN([C@@H](C)CO)C(=O)c2cc(NC(=O)C3CCCCC3)ccc2O1	none
COc1cc(C2NCCc3c2[nH]c2ccccc32)ccc1OC(C)C (configuration not stated)	FGF22 binding 44
CO[C@@H]1CN(C)C(=O)c2ccc(NC(=O)c3ccccc3)cc2OC[C@@H](C)N(C(=O)C2CC2)C[C@H]1C	DENV2 CPE 26
CN1C(=O)c2cc(NC(=O)c3ccc(F)cc3)ccc2OC[C@H]2O[C@H](CC(=O)NCC3CCCCC3)CC[C@H]21	none
Cc1oc(-c2ccccc2Cl)nc1CN1CCCCC1c1cccnc1 (configuration not stated)	FGF22 binding 43
COc1cc(C=O)ccc1OS(=O)(=O)c1ccc(NC(C)=O)cc1	FGF22 binding 1.9 (no result: E-sel inducer, CFTR F508del cor)
CNC(=O)C[C@H]1CC[C@H]2[C@@H](COc3ccc(NC(=O)Nc4ccccc4F)cc3C(=O)N2C)O1	none
C[C@@H]1CCCCO[C@H](CN(C)Cc2ccc(C(=O)O)cc2)[C@H](C)CN([C@@H](C)CO)C(=O)c2cc(NC(=O)c3ccncc3)ccc2O1	DENV2 CPE 32
C[C@H](CO)N1C[C@H](C)[C@@H](CN(C)C(=O)Nc2ccc3c(c2)OCO3)Oc2ccc(NC(=O)Nc3ccc(F)cc3)cc2CC1=O	DENV2 CPE 23.3
CN(C)C(=O)c1cccc(-c2ccc([C@@H]3[C@@H](CO)N4CCCCN(C(=O)C5CCCC5)C[C@H]34)cc2)c1	none (no result: E-sel inducer)
C[C@H](NC(=O)C1CCN(S(=O)(=O)c2ccccc2)CC1)C(=O)NCc1cccnc1	DENV2 CPE 37.3
CC1(C)c2ccccc2-c2nc3ccccc3cc2C1N1CCOCC1 (configuration not stated)	FGF22 binding 43
O=C(CN(C(=O)CNC(=O)c1cccs1)c1ccccc1F)NC1CCCCC1	none
COCC(=O)N(C)C[C@@H]1Oc2cc(C#Cc3ccccc3)ccc2S(=O)(=O)N([C@H](C)CO)C[C@H]1C	none
CCOC(=O)c1cc([N+](=O)[O-])sc1NC(=O)c1ccc(S(=O)(=O)N2CC3(C)CC2CC(C)(C)C3)cc1 (configuration not stated)	DENV2 CPE 30.1 (no result: E-sel inducer)
C=CCN1C(=O)[C@@]2(O[C@@H](CCn3cc([C@H](O)c4ccccc4)nn3)[C@H]([Si](C)(C)c3ccc(OC)cc3)[C@H]2C)c2cc(N3CCOC3=O)ccc21	CFTR F508del cor 12, DENV2 CPE 42 (no result: E-sel inducer)
CC(C)(C)N1CC(C(=O)O)CC1=O (configuration not stated)	FGF22 binding 43.0 (no result: E-sel inducer)
CCOC(=O)C1(Cc2cccc(OC)c2)CCN(Cc2ccccc2OC)CC1	FGF22 binding 43.2 (no result: E-sel inducer)
C[C@@H]1CN([C@@H](C)CO)C(=O)c2cc(NC(=O)C3CCCCC3)ccc2O[C@@H](C)CCCCO[C@@H]1CN(C)C(=O)Nc1ccc(C(F)(F)F)cc1	none
C[C@@H]1CN([C@H](C)CO)C(=O)c2cc(-c3cccc(C(=O)N(C)C)c3)cnc2O[C@H]1CN(C)S(=O)(=O)c1ccccc1	none
COCC#Cc1ccc2c(c1)O[C@H](CN(C)CC1CCOCC1)[C@@H](C)CN([C@H](C)CO)S2(=O)=O	none
CN(c1nc2nonc2nc1NC1CC1)C1CCOC1 (configuration not stated)	FGF22 binding 43
C[C@@H]1CN([C@@H](C)CO)C(=O)c2cc(NC(=O)c3ccccc3)ccc2O[C@@H](C)CCCCO[C@H]1CN(C)Cc1ccc(C(F)(F)F)cc1	DENV2 CPE 49
C=CCNC(=S)NC(CC(=O)OC)c1ccc2c(c1)OCO2 (configuration not stated)	FGF22 binding 43, DENV2 CPE inconclusive
COC(=O)C1=C(C)N(CCCC(=O)O)C(=O)NC1c1ccc([N+](=O)[O-])cc1 (configuration not stated)	none
O=C(NC1=NCCS1)C12CC3CC(CC(C3)C1)C2	none (no result: E-sel inducer)
Cc1ccc2c(c1)c1c3n2CCN(C=O)C3CCC1 (configuration not stated)	none (no result: E-sel inducer)

Compound activity: PubChem, Broad Institute
